# ChEMBL document CHEMBL1149254, “The discovery of orally active triaminotriazine aniline amides as inhibitors of p38 MAP kinase” (J Med Chem, 2004)
# Activity calls are given as the source filed them. No cut-off for these calls is given here.
# Assays:
# THP-1 = assay: Inhibition of LPS-induced TNFalpha production in human THP1 cells by ELISA; assay type: functional, cell-based
# In short: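 THP-1 cells grown in RPMI 1640 with 10% FBS, 40000 cells/well. Compound or vehicle was added (1% DMSO final), then LPS at 1 μg/mL final. Cells were incubated overnight at 37 °C, 5% CO2. TNF in the supernatant was measured by sandwich ELISA: anti-human TNF capture, biotinylated polyclonal detection, streptavidin-peroxidase read-out.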
# [1] = target: Mitogen-activated protein kinase 14 (Homo sapiens, UniProt Q16539); assay: Inhibition of human p38-alpha expressed in Escherichia coli
# Sequence of Mitogen-activated protein kinase 14 (Q16539 whole entry): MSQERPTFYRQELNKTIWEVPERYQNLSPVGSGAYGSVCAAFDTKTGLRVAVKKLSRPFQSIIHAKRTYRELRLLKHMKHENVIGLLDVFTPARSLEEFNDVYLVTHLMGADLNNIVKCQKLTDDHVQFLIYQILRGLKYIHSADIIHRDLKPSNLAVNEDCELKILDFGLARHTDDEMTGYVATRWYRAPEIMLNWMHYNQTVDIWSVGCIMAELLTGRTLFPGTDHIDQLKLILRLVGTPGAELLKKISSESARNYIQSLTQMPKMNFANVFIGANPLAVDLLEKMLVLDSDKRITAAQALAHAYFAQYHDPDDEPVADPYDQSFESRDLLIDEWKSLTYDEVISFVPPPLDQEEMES
# [2] = target: Protein kinase C delta type (Homo sapiens, UniProt Q05655); assay: Inhibition of PKCdelta
# Sequence of Protein kinase C delta type (Q05655 whole entry): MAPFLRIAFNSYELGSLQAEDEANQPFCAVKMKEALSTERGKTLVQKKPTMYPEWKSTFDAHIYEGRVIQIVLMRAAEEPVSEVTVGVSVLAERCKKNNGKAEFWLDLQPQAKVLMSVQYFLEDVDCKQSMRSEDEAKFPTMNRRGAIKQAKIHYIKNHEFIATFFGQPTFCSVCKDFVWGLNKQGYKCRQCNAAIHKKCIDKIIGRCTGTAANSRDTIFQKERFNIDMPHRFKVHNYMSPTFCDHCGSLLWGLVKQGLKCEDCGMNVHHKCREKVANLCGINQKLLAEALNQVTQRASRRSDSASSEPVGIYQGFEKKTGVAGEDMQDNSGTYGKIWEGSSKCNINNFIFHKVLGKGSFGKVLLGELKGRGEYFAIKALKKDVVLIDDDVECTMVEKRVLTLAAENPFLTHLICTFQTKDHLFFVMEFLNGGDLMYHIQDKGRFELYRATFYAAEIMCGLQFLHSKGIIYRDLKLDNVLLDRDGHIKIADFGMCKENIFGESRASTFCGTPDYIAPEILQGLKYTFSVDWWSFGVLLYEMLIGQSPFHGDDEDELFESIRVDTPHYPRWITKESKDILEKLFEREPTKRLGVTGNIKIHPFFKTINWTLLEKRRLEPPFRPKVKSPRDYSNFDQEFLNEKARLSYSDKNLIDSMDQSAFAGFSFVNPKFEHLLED
# Mus musculus [3] = assay: Inhibition of LPS-induced TNFalpha release in po dosed BALB/c mouse after 90 mins; assay type: functional; conditions: 1.5 h
# In short: (§1)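 Female BALB/c mice, 6–8 weeks old. Compound in 100% PEG 300 given by oral gavage 30 min before ip LPS (0.1 mL of 10 μg/mL in PBS). Blood was taken 90 min after LPS and serum TNF-α measured by ELISA. Mean ± SD, n = 8 mice per group.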
# [4] = target: T1, Tyrosine-protein kinase ZAP-70 (Homo sapiens, UniProt P43403); assay: Inhibition of Zap70
# T1 sequence (P43403 whole entry): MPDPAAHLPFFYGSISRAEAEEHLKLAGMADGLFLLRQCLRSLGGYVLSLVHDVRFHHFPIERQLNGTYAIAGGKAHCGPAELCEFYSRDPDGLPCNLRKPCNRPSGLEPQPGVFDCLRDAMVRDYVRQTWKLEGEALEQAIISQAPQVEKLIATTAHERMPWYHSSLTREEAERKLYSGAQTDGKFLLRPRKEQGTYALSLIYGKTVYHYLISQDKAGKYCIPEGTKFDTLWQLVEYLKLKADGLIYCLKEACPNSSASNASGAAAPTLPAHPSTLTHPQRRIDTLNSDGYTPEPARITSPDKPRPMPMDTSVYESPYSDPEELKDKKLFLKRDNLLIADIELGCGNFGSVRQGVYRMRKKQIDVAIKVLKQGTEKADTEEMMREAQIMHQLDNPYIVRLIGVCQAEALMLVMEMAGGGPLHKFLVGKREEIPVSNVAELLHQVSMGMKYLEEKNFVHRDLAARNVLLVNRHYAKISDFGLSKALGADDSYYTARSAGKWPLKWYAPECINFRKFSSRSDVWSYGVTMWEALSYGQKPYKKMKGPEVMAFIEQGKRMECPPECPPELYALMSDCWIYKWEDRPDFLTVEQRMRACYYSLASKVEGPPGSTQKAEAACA
# Rattus norvegicus = assay: Suppression of paw swelling in adjuvant arthritis Lewis rat model at 50 mg/kg, po BID
# Liver microsomes = assay: Metabolic stability in human liver microsomes; assay type: ADME, Microsome
# [5] = target: T2, Inhibitor of nuclear factor kappa-B kinase subunit beta (Homo sapiens, UniProt O14920); assay: Inhibition of human IKK2beta
# T2 sequence (O14920 whole entry): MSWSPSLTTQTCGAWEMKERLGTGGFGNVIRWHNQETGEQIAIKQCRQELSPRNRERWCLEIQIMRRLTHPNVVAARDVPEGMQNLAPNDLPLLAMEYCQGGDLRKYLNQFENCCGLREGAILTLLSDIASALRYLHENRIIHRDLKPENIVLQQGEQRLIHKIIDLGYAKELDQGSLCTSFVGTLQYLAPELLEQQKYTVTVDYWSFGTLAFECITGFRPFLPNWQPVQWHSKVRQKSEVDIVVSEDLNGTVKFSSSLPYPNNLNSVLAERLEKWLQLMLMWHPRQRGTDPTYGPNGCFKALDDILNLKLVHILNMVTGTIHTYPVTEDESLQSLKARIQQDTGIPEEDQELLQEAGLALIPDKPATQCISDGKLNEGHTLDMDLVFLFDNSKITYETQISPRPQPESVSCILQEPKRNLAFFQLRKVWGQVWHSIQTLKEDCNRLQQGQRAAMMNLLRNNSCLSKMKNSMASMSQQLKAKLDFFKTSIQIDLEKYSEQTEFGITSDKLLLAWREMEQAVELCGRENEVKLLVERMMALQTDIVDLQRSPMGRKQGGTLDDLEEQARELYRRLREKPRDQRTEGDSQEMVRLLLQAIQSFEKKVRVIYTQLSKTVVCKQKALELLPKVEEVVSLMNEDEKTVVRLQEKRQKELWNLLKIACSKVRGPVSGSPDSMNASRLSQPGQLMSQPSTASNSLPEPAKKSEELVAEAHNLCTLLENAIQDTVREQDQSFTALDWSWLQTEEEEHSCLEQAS
# [6] = Cytotoxicity against phytohemagglutininin-stimulated human T blast cells at 30 uM after 24 hrs relative to control; assay type: cell-based; conditions: t-cell
# In short: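 PBMC T cells (1.25×10^6/mL) stimulated with 5 μg/mL PHA for 4 days to give dividing blasts. Blasts at 1.5×10^6/mL were exposed to 30 μM compound in RPMI with 10% FBS and 0.003% DMSO final, for 24 h at 37 °C, 5% CO2. Viability was read as metabolic activity by AlamarBlue and expressed relative to control.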
# [7] = target: Tyrosine-protein kinase Lck (Homo sapiens, UniProt P06239); assay: Inhibition of LCK
# Sequence of Tyrosine-protein kinase Lck (P06239 whole entry): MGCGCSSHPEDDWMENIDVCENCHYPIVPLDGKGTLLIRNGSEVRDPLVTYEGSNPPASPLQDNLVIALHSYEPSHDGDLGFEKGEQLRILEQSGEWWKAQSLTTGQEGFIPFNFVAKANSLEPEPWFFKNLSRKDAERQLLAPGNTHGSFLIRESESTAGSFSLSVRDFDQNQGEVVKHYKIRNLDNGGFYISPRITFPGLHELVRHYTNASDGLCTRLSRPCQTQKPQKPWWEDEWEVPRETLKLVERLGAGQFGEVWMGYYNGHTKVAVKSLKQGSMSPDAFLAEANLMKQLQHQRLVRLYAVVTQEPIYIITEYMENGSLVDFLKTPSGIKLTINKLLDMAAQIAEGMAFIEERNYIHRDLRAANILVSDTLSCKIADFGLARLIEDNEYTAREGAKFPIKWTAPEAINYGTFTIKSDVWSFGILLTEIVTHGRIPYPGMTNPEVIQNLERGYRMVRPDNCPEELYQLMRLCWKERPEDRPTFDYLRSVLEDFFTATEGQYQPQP
# [8] = Half life in mouse; assay type: ADME, organism-based; conditions: in vivo
# [9] = target: Protein kinase C alpha type (Homo sapiens, UniProt P17252); assay: Inhibition of PKCalpha
# Mus musculus [10] = assay: Inhibition of LPS-induced TNFalpha release in BALB/c mouse administered at 10 mg/kg before 2 hrs of LPS challenge; assay type: functional, organism-based; set-up: dose 10 mg/kg
# In short: (§2)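 BALB/c mouse LPS-TNF model. Compound was given at 10 mpk at time points from 30 min to 10 h before LPS challenge, and TNF suppression was assessed at each pretreatment interval.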
# [11] = target: MAP kinase-activated protein kinase 2 (Homo sapiens, UniProt P49137); assay: Inhibition of MK2
# Sequence of MAP kinase-activated protein kinase 2 (P49137 whole entry): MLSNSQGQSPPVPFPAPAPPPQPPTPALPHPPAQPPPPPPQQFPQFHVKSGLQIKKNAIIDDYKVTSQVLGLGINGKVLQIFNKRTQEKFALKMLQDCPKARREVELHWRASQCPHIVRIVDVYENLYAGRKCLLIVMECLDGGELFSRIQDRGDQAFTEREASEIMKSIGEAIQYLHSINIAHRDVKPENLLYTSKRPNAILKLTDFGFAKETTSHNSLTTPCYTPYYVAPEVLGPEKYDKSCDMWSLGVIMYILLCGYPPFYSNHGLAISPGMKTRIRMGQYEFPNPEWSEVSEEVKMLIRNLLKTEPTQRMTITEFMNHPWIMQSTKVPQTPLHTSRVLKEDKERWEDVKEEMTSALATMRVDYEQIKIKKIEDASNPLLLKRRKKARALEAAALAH
# Mus musculus [12] = assay: Inhibition of LPS-induced TNFalpha release in BALB/c mouse administered at 10 mg/kg before 30 mins of LPS challenge; assay type: functional, organism-based; set-up: dose 10 mg/kg; in short: as §2
# [13] = target: Mitogen-activated protein kinase 11 (Homo sapiens, UniProt Q15759); assay: Inhibition of human p38beta
# Sequence of Mitogen-activated protein kinase 11 (Q15759 whole entry): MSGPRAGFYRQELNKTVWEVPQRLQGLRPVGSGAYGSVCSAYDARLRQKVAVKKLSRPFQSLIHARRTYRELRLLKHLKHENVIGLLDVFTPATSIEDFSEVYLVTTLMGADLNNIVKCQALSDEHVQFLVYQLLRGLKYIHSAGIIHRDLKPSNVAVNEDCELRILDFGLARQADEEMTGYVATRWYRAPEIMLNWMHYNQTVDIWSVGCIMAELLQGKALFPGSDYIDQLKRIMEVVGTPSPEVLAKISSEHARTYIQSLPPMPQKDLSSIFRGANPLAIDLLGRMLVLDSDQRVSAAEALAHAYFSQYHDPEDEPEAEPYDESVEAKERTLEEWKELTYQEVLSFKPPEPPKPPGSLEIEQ
# [14] = Clearance in mouse; assay type: ADME, organism-based; conditions: in vivo
# Mus musculus [15] = assay: Inhibition of LPS-induced TNFalpha release in BALB/c mouse at 5 mg/kg, po after 90 mins; assay type: functional, organism-based; set-up: dose 5 mg/kg; in short: as §1
# [16] = target: T3, Tyrosine-protein kinase JAK3 (Homo sapiens, UniProt P52333); assay: Inhibition of JAK3
# T3 sequence (P52333 whole entry): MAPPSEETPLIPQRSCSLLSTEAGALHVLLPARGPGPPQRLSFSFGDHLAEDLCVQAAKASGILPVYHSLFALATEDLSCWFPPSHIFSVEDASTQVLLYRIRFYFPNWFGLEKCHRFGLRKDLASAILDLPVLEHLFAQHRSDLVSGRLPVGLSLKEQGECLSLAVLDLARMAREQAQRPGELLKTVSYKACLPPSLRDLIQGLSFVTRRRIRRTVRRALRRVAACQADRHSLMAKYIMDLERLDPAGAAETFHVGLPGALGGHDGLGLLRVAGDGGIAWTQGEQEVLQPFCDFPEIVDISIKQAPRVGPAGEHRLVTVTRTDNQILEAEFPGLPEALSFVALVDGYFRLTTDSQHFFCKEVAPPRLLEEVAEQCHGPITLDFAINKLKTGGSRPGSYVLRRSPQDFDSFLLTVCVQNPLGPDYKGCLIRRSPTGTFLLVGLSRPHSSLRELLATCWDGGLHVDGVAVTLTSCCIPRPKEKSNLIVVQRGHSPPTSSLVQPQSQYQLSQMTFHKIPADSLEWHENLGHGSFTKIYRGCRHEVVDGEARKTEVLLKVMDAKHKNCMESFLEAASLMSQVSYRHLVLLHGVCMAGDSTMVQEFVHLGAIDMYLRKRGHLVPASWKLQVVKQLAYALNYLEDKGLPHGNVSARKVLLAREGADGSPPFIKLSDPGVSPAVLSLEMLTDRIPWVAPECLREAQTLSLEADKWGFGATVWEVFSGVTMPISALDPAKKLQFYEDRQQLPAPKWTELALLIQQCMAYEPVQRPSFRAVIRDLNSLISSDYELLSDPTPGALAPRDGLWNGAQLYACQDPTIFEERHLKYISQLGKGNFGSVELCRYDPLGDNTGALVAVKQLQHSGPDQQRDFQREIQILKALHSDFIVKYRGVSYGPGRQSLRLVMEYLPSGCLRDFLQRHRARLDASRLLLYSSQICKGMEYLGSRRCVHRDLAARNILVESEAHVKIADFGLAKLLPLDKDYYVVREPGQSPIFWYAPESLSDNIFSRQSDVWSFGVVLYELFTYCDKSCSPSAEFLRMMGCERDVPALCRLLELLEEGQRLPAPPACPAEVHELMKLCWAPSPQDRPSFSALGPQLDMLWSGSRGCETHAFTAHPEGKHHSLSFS
# PBMC = assay: Inhibition of LPS-induced TNFalpha production in human PBMC by ELISA; assay type: functional, cell-based
# In short: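 PBMC from healthy donors, isolated on ficoll, plated at 1×10^6 cells/mL in RPMI with 10% FBS. Compound was preincubated for 30 min, then cells were stimulated with 25 ng/mL LPS (final) for 6 h at 37 °C, 5% CO2. Supernatant TNF-α was measured by ELISA.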
# [17] = Bioavailability in mouse; assay type: ADME, organism-based; conditions: in vivo
# [18] = target: Vascular endothelial growth factor receptor 2 (Homo sapiens, UniProt P35968); assay: Inhibition of KDR
# Sequence of Vascular endothelial growth factor receptor 2 (P35968 whole entry): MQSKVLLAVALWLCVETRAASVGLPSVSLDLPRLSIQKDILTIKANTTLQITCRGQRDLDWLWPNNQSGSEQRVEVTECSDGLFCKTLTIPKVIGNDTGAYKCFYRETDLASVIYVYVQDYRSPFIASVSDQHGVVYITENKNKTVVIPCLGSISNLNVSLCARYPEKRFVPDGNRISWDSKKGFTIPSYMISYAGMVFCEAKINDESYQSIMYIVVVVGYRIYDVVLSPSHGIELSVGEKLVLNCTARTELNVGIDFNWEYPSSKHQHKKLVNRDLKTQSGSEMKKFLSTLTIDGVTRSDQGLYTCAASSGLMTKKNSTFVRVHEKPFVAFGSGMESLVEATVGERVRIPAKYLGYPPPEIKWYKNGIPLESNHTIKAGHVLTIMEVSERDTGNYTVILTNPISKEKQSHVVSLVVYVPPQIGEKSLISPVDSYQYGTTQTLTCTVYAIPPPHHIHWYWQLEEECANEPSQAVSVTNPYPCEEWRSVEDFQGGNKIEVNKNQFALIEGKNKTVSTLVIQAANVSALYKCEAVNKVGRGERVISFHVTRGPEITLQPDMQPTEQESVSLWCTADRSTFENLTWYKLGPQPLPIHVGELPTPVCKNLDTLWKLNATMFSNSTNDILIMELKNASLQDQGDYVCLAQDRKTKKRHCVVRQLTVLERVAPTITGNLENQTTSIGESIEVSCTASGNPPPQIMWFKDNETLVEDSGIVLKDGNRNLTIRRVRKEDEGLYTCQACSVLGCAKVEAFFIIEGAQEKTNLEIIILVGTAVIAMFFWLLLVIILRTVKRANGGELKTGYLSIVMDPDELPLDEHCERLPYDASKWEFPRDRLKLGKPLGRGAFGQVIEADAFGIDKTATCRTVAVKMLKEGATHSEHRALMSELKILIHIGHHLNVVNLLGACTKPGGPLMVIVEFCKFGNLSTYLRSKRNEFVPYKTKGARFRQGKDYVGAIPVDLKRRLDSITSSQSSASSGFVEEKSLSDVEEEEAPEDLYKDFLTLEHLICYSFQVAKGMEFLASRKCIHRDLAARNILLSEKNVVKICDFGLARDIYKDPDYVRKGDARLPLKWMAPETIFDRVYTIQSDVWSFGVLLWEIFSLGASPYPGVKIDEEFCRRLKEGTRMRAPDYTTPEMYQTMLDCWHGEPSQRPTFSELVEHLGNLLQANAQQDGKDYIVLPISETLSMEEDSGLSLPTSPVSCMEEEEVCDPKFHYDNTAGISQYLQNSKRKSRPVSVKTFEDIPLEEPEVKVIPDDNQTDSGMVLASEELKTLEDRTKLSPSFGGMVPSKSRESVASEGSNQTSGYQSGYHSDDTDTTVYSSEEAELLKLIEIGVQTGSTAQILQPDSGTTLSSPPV
# [19] = target: cAMP-dependent protein kinase (PKA) (Homo sapiens, UniProt P22694+P17612+P22612); assay: Inhibition of PKA; assay type: protein assay
# [20] = Metabolic stability in mouse liver microsomes; assay type: ADME, Microsome
compound,measurement,setting,value
Cc1ccc(C(N)=O)cc1Nc1nc(NCC(C)C)nc(N[C@H]2CCNC2)n1,IC50,THP-1,> 5000 nM
same,IC50,[1],73 nM
Cc1ccc(C(N)=O)cc1Nc1nc(NC[C@@H]2CC[C@H]3C[C@@H]2C3(C)C)nc(N2CCCN(C)CC2)n1,IC50,[1],1420 nM
CONC(=O)c1ccc(C)c(Nc2nc(N(C)CC(C)(C)C)nc(N3CCCN(C)CC3)n2)c1,IC50,[2],> 10000 nM
same,ED50,Mus musculus [3],3 mg/kg
same,IC50,[4],> 50000 nM
same,Activity,Rattus norvegicus,50%
same,Stability,Liver microsomes,0.2 nmol/mg/min
same,IC50,[5],> 10000 nM
same,IC50,THP-1,85 nM
same,Activity,[6],70%
same,IC50,[7],> 10000 nM
same,half-life,[8],42 min
same,IC50,[9],> 10000 nM
same,Activity,Mus musculus [10],Active
same,IC50,[11],> 10000 nM
same,Activity,Mus musculus [12],Active
same,IC50,[13],22 nM
same,IC50,[1],44 nM
same,clearance,[14],107 mL/min/kg
same,Activity,Mus musculus [15],Active
same,IC50,[16],> 10000 nM
same,IC50,PBMC,4.6 nM
same,bioavailability,[17],8%
same,IC50,[18],> 10000 nM
same,IC50,[19],> 10000 nM
same,Stability,[20],0.8 nmol/mg/min
Cc1ccc(C(=O)NO)cc1Nc1nc(N[C@H]2CCNC2)nc(N(C)CC(C)(C)C)n1,IC50,THP-1,150 nM
same,IC50,[1],16 nM
Cc1ccc(C(N)=O)cc1Nc1nc(N[C@H]2CCNC2)nc(N(C)CC(C)(C)C)n1,IC50,THP-1,167 nM
same,IC50,[1],24 nM
CONC(=O)c1ccc(C)c(Nc2nc(N(C)CC(C)(C)C)nc(N3CCN(C)CC3)n2)c1,IC50,THP-1,158 nM
same,IC50,[1],57 nM
Cc1ccc(C(N)=O)cc1Nc1nc(N[C@H]2CCNC2)nc(N(C)CC(C)C)n1,IC50,THP-1,325 nM
same,IC50,[1],28 nM
COC(=O)c1ccc(C)c(Nc2nc(N[C@H]3CCNC3)nc(N(C)CC(C)(C)C)n2)c1,IC50,THP-1,> 250 nM
same,IC50,[1],346 nM
COCCNC(=O)c1ccc(C)c(Nc2nc(N[C@H]3CCNC3)nc(N(C)CC(C)(C)C)n2)c1,IC50,THP-1,680 nM
same,IC50,[1],264 nM
CONC(=O)c1ccc(C)c(Nc2nc(N(C)CC(C)(C)C)nc(N3CCNCC3)n2)c1,IC50,THP-1,120 nM
same,IC50,[1],18 nM
Cc1ccc(C(N)=O)cc1Nc1nc(N)nc(NC[C@@H]2CC[C@H]3C[C@@H]2C3(C)C)n1,IC50,[1],5900 nM
Cc1ccc(C(N)=O)cc1Nc1nc(NCCc2ccc(F)cc2)nc(N[C@H]2CCNC2)n1,IC50,THP-1,> 5000 nM
same,IC50,[1],227 nM
